Test results from ChEMBL document CHEMBL3808276, “Identification of Adenine and Benzimidazole Nucleosides as Potent Human Concentrative Nucleoside Transporter 2 Inhibitors: Potential Treatment for Hyperuricemia and Gout” (J Med Chem, 2016).
≈ marks a conversion by molar mass, not a printed value. Calls of active or inactive are those of the source. The rule behind the calls is not given here.

Assays:
[1] = target: T1, Sodium/nucleoside cotransporter 2 (Homo sapiens) (UniProt O43868); experiment: Inhibition of human CNT2 expressed in African green monkey COS7 cells assessed as reduction of [14C]-inosine uptake at 100 uM by liquid scintillation counting analysis; assay type: cell-based; details: COS-7
T1 sequence (whole entry): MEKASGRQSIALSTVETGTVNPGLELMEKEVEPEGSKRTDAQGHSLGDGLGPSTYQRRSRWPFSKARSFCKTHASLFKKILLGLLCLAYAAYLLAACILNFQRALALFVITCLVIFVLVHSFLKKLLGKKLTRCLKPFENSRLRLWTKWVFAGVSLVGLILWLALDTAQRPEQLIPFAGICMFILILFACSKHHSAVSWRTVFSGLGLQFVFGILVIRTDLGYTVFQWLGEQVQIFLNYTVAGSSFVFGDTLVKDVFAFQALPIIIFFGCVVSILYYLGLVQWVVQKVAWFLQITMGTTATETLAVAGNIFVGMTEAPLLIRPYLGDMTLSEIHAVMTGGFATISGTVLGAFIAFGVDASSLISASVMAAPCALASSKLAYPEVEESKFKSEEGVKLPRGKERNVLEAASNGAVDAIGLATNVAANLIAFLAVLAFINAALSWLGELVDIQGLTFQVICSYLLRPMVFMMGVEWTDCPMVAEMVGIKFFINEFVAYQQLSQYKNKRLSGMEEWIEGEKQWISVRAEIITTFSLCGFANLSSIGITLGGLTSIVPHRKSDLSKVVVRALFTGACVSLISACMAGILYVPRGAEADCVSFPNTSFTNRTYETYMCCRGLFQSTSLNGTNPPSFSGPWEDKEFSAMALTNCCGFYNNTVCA
In short: (§1)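 COS-7 cells transiently transfected with hCNT2 in pCI-neo, assayed after 2 days. Pretreated in Na+-free choline buffer, 37 °C, 2×10 min. Uptake of 10 µM [14C]inosine for 30 min at 37 °C with 10 µM NBMPR, ±Na+, pH 7.4. Na+-dependent uptake set as 100%; lysate counted by scintillation. IC50 by nonlinear regression, ≥3 experiments; top concentration 100 µM.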

[2] = target: T2, Sodium/nucleoside cotransporter 2 (Rattus norvegicus) (UniProt Q62773); experiment: Inhibition of rat CNT2 expressed in African green monkey COS7 cells assessed as reduction of [14C]-inosine uptake at 100 uM by liquid scintillation counting analysis; assay type: cell-based; details: COS-7
T2 sequence (whole entry): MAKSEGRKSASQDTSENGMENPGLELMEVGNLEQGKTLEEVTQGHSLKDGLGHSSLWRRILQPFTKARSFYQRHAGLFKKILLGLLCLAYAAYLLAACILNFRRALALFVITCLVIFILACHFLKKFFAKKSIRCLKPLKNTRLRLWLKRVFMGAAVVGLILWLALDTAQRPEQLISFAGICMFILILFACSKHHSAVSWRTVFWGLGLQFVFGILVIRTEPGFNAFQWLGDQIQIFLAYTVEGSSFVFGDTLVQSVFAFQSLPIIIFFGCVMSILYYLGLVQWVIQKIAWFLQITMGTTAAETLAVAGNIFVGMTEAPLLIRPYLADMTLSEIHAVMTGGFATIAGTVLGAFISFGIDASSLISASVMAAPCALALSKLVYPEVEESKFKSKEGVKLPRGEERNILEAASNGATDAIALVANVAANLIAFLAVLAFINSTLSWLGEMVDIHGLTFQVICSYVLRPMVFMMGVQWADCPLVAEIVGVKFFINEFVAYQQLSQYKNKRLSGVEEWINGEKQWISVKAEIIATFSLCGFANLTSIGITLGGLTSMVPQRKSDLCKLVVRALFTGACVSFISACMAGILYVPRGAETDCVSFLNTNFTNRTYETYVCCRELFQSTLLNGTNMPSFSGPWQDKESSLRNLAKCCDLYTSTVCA

[3] = target: T3, Sodium/nucleoside cotransporter 2 (Homo sapiens, UniProt O43868); experiment: Inhibition of human CNT2 expressed in African green monkey COS7 cells assessed as reduction of [14C]-inosine uptake by liquid scintillation counting analysis; assay type: cell-based, COS-7; in short: as §1
T3 sequence (O43868 whole entry): T1 sequence (whole entry)

[4] = Solubility of compound in JP2 at pH 6.8 after 1 hr at 37 degC; assay type: physicochemical; details: JP2, pH 6.8
In short: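 Solubility measured in JP2, a 1:1 mix of pH 6.8 phosphate buffer and water, after incubation for 1 h at 37 °C.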

[5] = target: T4, Sodium/nucleoside cotransporter 2 (Rattus norvegicus, UniProt Q62773); experiment: Inhibition of rat CNT2 expressed in African green monkey COS7 cells assessed as reduction of [14C]-inosine uptake by liquid scintillation counting analysis; assay type: cell-based, COS-7
T4 sequence (Q62773 whole entry): T2 sequence (whole entry)
In short: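 rCNT2 transiently expressed in COS-7 cells, used 2 days post-transfection. 10 µM [14C]inosine uptake at 37 °C for 30 min in the presence of 10 µM NBMPR. Uptake run with Na+ or with choline replacing Na+, pH 7.4; the Na+-dependent difference defined 100% transport. Scintillation read-out; IC50 by nonlinear regression, ≥3 independent runs.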

For `CCCOc1cc(-c2ccccc2)ccc1CNc1nc2c(N)ncnc2n1[C@@H]1O[C@H](CO)[C@@H](O)[C@H]1O`, the inhibition [1] was “inactive” and the inhibition [2] was “inactive”.
For `Nc1ncnc2c1nc(NCc1ccc(-c3ccccc3)c(O)c1)n2[C@@H]1O[C@H](CO)[C@@H](O)[C@H]1O`, the IC50 [3] was 1200 nM and the inhibition [2] was “inactive”.
With `Nc1ncnc2c1nc(NCc1ccc(-c3ccncc3)cc1)n2[C@@H]1O[C@H](CO)[C@@H](O)[C@H]1O` the IC50 [3] was 2700 nM and the inhibition [2] was “inactive”.
For `CCOc1cc(CNc2nc3c(N)ncnc3n2[C@@H]2O[C@H](CO)[C@@H](O)[C@H]2O)ccc1-c1ccccc1`, the IC50 [3] was 2300 nM, the inhibition [2] was “inactive” and the solubility at 1 h [4] was 121 µg/mL (≈ 246 µM).
`Nc1ncnc2c1nc(NCc1ccc(-c3ccccc3)c(OCCCO)c1)n2[C@@H]1O[C@H](CO)[C@@H](O)[C@H]1O` showed an IC50 [3] of 1100 nM and an IC50 [5] of 45100 nM.
In the case of `CC(C)Oc1cc(CNc2nc3c(N)ncnc3n2[C@@H]2O[C@H](CO)[C@@H](O)[C@H]2O)ccc1-c1ccccc1`, the IC50 [3] is reported as 10400 nM and the inhibition [2] is reported as “inactive”.
With `COc1cc(-c2ccccc2)ccc1CNc1nc2c(N)ncnc2n1[C@@H]1O[C@H](CO)[C@@H](O)[C@H]1O` the IC50 [3] was 1100 nM, the inhibition [2] was “inactive” and the solubility at 1 h [4] was 4 µg/mL (≈ 8.36 µM).
For `CC(C)Oc1cc(-c2ccccc2)ccc1CNc1nc2c(N)ncnc2n1[C@@H]1O[C@H](CO)[C@@H](O)[C@H]1O`, the IC50 [3] was 9300 nM and the inhibition [2] was “inactive”.
For `COC(=O)COc1cc(CNc2nc3c(N)ncnc3n2[C@@H]2O[C@H](CO)[C@@H](O)[C@H]2O)ccc1-c1ccccc1`, the IC50 [3] was 3300 nM and the inhibition [2] was “inactive”.
In the case of `Nc1ncnc2c1nc(NCc1ccc(-c3ccccc3)c(OCCCCCO)c1)n2[C@@H]1O[C@H](CO)[C@@H](O)[C@H]1O`, the IC50 [3] is reported as 1600 nM and the IC50 [5] is reported as 60000 nM.
In the case of `Nc1ncnc2c1nc(NCc1ccc(-c3ccccc3)cc1)n2[C@@H]1O[C@H](CO)[C@@H](O)[C@H]1O`, the inhibition [2] is reported as “inactive” and the solubility at 1 h [4] is reported as 3 µg/mL (≈ 6.69 µM).
